Data published in ChEMBL document CHEMBL3272198, “Preparation and in vitro antifungal activities of some quinolizidine derived hemiaminals and beta-tert-amino sulfides” (1976).

What was measured:
Format in all cases: functional
Histoplasma capsulatum [1] = assay: Antifungal activity against Histoplasma capsulatum Darling isolate 1106 at 80 ug/ml after 2 weeks (reference value: 25 mm); conditions: Darling isolate 1106, 336 h, read-out: DIZ
Blastomyces dermatitidis [2] = assay: Antifungal activity against Blastomyces dermatitidis Gilchrist & Stokes isolate 1099 at 80 ug/ml after 1 week (reference value: 14 mm); conditions: Gilchrist & Stokes isolate 1099, 168 h, read-out: DIZ
Histoplasma capsulatum [3] = assay: Antifungal activity against Histoplasma capsulatum Darling isolate 1098 at 20 ug/ml after 2 weeks (reference value: 21 mm); conditions: Darling isolate 1098, 336 h, read-out: DIZ
Histoplasma capsulatum [4] = assay: Antifungal activity against Histoplasma capsulatum Darling isolate 1106 at 100 ug/ml after 1 week (reference value: 14 mm); conditions: Darling isolate 1106, 168 h, read-out: DIZ
Histoplasma capsulatum [5] = assay: Antifungal activity against Histoplasma capsulatum Darling isolate 1106 at 40 ug/ml after 3 weeks (reference value: 31 mm); conditions: Darling isolate 1106, 504 h, read-out: DIZ
Blastomyces dermatitidis [6] = assay: Antifungal activity against Blastomyces dermatitidis Gilchrist & Stokes isolate 1099 at 10 ug/ml after 3 weeks (reference value: 34 mm); conditions: Gilchrist & Stokes isolate 1099, 504 h, read-out: DIZ
Summary of the method: (§1)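 Mycelial phase grown on Sabouraud dextrose agar at 25°C. Agar pH was set to 6 before the test solution was added and was 5.0-5.5 after. Test solutions contained HOAc and Me2SO, and solvent and blank controls were included. Each quadrant was center-inoculated with a 2 × 2 mm piece of a 2-week-old mycelial culture. Colony diameter was measured weekly for 3 weeks and reported as total increments (mm). Duplicates were run.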

Histoplasma capsulatum [7] = assay: Antifungal activity against Histoplasma capsulatum Darling isolate 1098 at 80 ug/ml after 1 week (reference value: 12 mm); conditions: Darling isolate 1098, 168 h, read-out: DIZ
Histoplasma capsulatum [8] = assay: Antifungal activity against Histoplasma capsulatum Darling isolate 1106 at 10 ug/ml after 1 week (reference value: 14 mm); conditions: Darling isolate 1106, 168 h, read-out: DIZ
Histoplasma capsulatum [9] = assay: Antifungal activity against Histoplasma capsulatum Darling isolate 1106 at 10 ug/ml after 3 weeks (reference value: 31 mm); conditions: Darling isolate 1106, 504 h, read-out: DIZ
Blastomyces dermatitidis [10] = assay: Antifungal activity against Blastomyces dermatitidis Gilchrist & Stokes isolate 1107 at 40 ug/ml after 1 week (reference value: 20 mm); conditions: Gilchrist & Stokes isolate 1107, 168 h, read-out: DIZ
Blastomyces dermatitidis [11] = assay: Antifungal activity against Blastomyces dermatitidis Gilchrist & Stokes isolate 1107 at 80 ug/ml after 3 weeks (reference value: 40 mm); conditions: Gilchrist & Stokes isolate 1107, 504 h, read-out: DIZ; summary of the method: as §1
Blastomyces dermatitidis [12] = assay: Antifungal activity against Blastomyces dermatitidis Gilchrist & Stokes isolate 1107 at 20 ug/ml after 1 week (reference value: 20 mm); conditions: Gilchrist & Stokes isolate 1107, 168 h, read-out: DIZ; summary of the method: as §1
Blastomyces dermatitidis [13] = assay: Antifungal activity against Blastomyces dermatitidis Gilchrist & Stokes isolate 1107 at 60 ug/ml after 1 week (reference value: 20 mm); conditions: Gilchrist & Stokes isolate 1107, 168 h, read-out: DIZ
Blastomyces dermatitidis [14] = assay: Antifungal activity against Blastomyces dermatitidis Gilchrist & Stokes isolate 1099 at 60 ug/ml after 3 weeks (reference value: 34 mm); conditions: Gilchrist & Stokes isolate 1099, 504 h, read-out: DIZ; summary of the method: as §1
Histoplasma capsulatum [15] = assay: Antifungal activity against Histoplasma capsulatum Darling isolate 1106 at 10 ug/ml after 2 weeks (reference value: 25 mm); conditions: Darling isolate 1106, 336 h, read-out: DIZ
Blastomyces dermatitidis [16] = assay: Antifungal activity against Blastomyces dermatitidis Gilchrist & Stokes isolate 1107 at 100 ug/ml after 1 week (reference value: 20 mm); conditions: Gilchrist & Stokes isolate 1107, 168 h, read-out: DIZ
Histoplasma capsulatum [17] = assay: Antifungal activity against Histoplasma capsulatum Darling isolate 1098 at 80 ug/ml after 3 weeks (reference value: 28 mm); conditions: Darling isolate 1098, 504 h, read-out: DIZ
Blastomyces dermatitidis [18] = assay: Antifungal activity against Blastomyces dermatitidis Gilchrist & Stokes isolate 1107 at 60 ug/ml after 3 weeks (reference value: 40 mm); conditions: Gilchrist & Stokes isolate 1107, 504 h, read-out: DIZ; summary of the method: as §1
Histoplasma capsulatum [19] = assay: Antifungal activity against Histoplasma capsulatum Darling isolate 1106 at 20 ug/ml after 2 weeks (reference value: 25 mm); conditions: Darling isolate 1106, 336 h, read-out: DIZ
Blastomyces dermatitidis [20] = assay: Antifungal activity against Blastomyces dermatitidis Gilchrist & Stokes isolate 1099 at 10 ug/ml after 2 weeks (reference value: 27 mm); conditions: Gilchrist & Stokes isolate 1099, 336 h, read-out: DIZ; summary of the method: as §1
Blastomyces dermatitidis [21] = assay: Antifungal activity against Blastomyces dermatitidis Gilchrist & Stokes isolate 1107 at 80 ug/ml after 1 week (reference value: 20 mm); conditions: Gilchrist & Stokes isolate 1107, 168 h, read-out: DIZ
Blastomyces dermatitidis [22] = assay: Antifungal activity against Blastomyces dermatitidis Gilchrist & Stokes isolate 1099 at 60 ug/ml after 1 week (reference value: 14 mm); conditions: Gilchrist & Stokes isolate 1099, 168 h, read-out: DIZ
Histoplasma capsulatum [23] = assay: Antifungal activity against Histoplasma capsulatum Darling isolate 1098 at 10 ug/ml after 1 week (reference value: 12 mm); conditions: Darling isolate 1098, 168 h, read-out: DIZ
Histoplasma capsulatum [24] = assay: Antifungal activity against Histoplasma capsulatum Darling isolate 1098 at 40 ug/ml after 3 weeks (reference value: 28 mm); conditions: Darling isolate 1098, 504 h, read-out: DIZ
Blastomyces dermatitidis [25] = assay: Antifungal activity against Blastomyces dermatitidis Gilchrist & Stokes isolate 1099 at 100 ug/ml after 1 week (reference value: 14 mm); conditions: Gilchrist & Stokes isolate 1099, 168 h, read-out: DIZ
Blastomyces dermatitidis [26] = assay: Antifungal activity against Blastomyces dermatitidis Gilchrist & Stokes isolate 1107 at 40 ug/ml after 2 weeks (reference value: 35 mm); conditions: Gilchrist & Stokes isolate 1107, 336 h, read-out: DIZ; summary of the method: as §1
Blastomyces dermatitidis [27] = assay: Antifungal activity against Blastomyces dermatitidis Gilchrist & Stokes isolate 1107 at 10 ug/ml after 2 weeks (reference value: 35 mm); conditions: Gilchrist & Stokes isolate 1107, 336 h, read-out: DIZ; summary of the method: as §1
Histoplasma capsulatum [28] = assay: Antifungal activity against Histoplasma capsulatum Darling isolate 1098 at 100 ug/ml after 3 weeks (reference value: 28 mm); conditions: Darling isolate 1098, 504 h, read-out: DIZ
Blastomyces dermatitidis [29] = assay: Antifungal activity against Blastomyces dermatitidis Gilchrist & Stokes isolate 1099 at 60 ug/ml after 2 weeks (reference value: 27 mm); conditions: Gilchrist & Stokes isolate 1099, 336 h, read-out: DIZ; summary of the method: as §1
Histoplasma capsulatum [30] = assay: Antifungal activity against Histoplasma capsulatum Darling isolate 1106 at 80 ug/ml after 1 week (reference value: 14 mm); conditions: Darling isolate 1106, 168 h, read-out: DIZ
Blastomyces dermatitidis [31] = assay: Antifungal activity against Blastomyces dermatitidis Gilchrist & Stokes isolate 1099 at 80 ug/ml after 3 weeks (reference value: 34 mm); conditions: Gilchrist & Stokes isolate 1099, 504 h, read-out: DIZ; summary of the method: as §1
Histoplasma capsulatum [32] = assay: Antifungal activity against Histoplasma capsulatum Darling isolate 1098 at 60 ug/ml after 1 week (reference value: 12 mm); conditions: Darling isolate 1098, 168 h, read-out: DIZ
Blastomyces dermatitidis [33] = assay: Antifungal activity against Blastomyces dermatitidis Gilchrist & Stokes isolate 1107 at 100 ug/ml after 3 weeks (reference value: 40 mm); conditions: Gilchrist & Stokes isolate 1107, 504 h, read-out: DIZ; summary of the method: as §1
Histoplasma capsulatum [34] = assay: Antifungal activity against Histoplasma capsulatum Darling isolate 1098 at 40 ug/ml after 1 week (reference value: 12 mm); conditions: Darling isolate 1098, 168 h, read-out: DIZ
Histoplasma capsulatum [35] = assay: Antifungal activity against Histoplasma capsulatum Darling isolate 1098 at 100 ug/ml after 2 weeks (reference value: 21 mm); conditions: Darling isolate 1098, 336 h, read-out: DIZ
Blastomyces dermatitidis [36] = assay: Antifungal activity against Blastomyces dermatitidis Gilchrist & Stokes isolate 1099 at 40 ug/ml after 2 weeks (reference value: 27 mm); conditions: Gilchrist & Stokes isolate 1099, 336 h, read-out: DIZ; summary of the method: as §1
Histoplasma capsulatum [37] = assay: Antifungal activity against Histoplasma capsulatum Darling isolate 1106 at 40 ug/ml after 2 weeks (reference value: 25 mm); conditions: Darling isolate 1106, 336 h, read-out: DIZ
Blastomyces dermatitidis [38] = assay: Antifungal activity against Blastomyces dermatitidis Gilchrist & Stokes isolate 1099 at 10 ug/ml after 1 week (reference value: 14 mm); conditions: Gilchrist & Stokes isolate 1099, 168 h, read-out: DIZ; summary of the method: as §1
Blastomyces dermatitidis [39] = assay: Antifungal activity against Blastomyces dermatitidis Gilchrist & Stokes isolate 1099 at 40 ug/ml after 3 weeks (reference value: 34 mm); conditions: Gilchrist & Stokes isolate 1099, 504 h, read-out: DIZ; summary of the method: as §1

CS[C@@]1(C)CC[C@@H]2CCCCN2C1O (some centres undefined) was tested, and the zone of inhibition at 80 µg/mL (Histoplasma capsulatum [1]) was 19 mm, the zone of inhibition at 80 µg/mL (Blastomyces dermatitidis [2]) was 13 mm and the zone of inhibition at 20 µg/mL (Histoplasma capsulatum [3]) was 18 mm. For the same compound, the zone of inhibition at 100 µg/mL (Histoplasma capsulatum [4]) was 9 mm, the zone of inhibition at 40 µg/mL (Histoplasma capsulatum [5]) was 28 mm and the zone of inhibition at 10 µg/mL (Blastomyces dermatitidis [6]) was 38 mm. For the same compound, the zone of inhibition at 80 µg/mL (Histoplasma capsulatum [7]) was 9 mm, the zone of inhibition at 10 µg/mL (Histoplasma capsulatum [8]) was 11 mm and the zone of inhibition at 10 µg/mL (Histoplasma capsulatum [9]) was 26 mm. It also gave a zone of inhibition at 40 µg/mL (Blastomyces dermatitidis [10]) of 20 mm, a zone of inhibition at 80 µg/mL (Blastomyces dermatitidis [11]) of 40 mm and a zone of inhibition at 20 µg/mL (Blastomyces dermatitidis [12]) of 21 mm. It also gave a zone of inhibition at 60 µg/mL (Blastomyces dermatitidis [13]) of 20 mm, a zone of inhibition at 60 µg/mL (Blastomyces dermatitidis [14]) of 32 mm and a zone of inhibition at 10 µg/mL (Histoplasma capsulatum [15]) of 21 mm. For the same compound, the zone of inhibition at 100 µg/mL (Blastomyces dermatitidis [16]) was 16 mm, the zone of inhibition at 80 µg/mL (Histoplasma capsulatum [17]) was 30 mm and the zone of inhibition at 60 µg/mL (Blastomyces dermatitidis [18]) was 40 mm. It also gave a zone of inhibition at 20 µg/mL (Histoplasma capsulatum [19]) of 20 mm, a zone of inhibition at 10 µg/mL (Blastomyces dermatitidis [20]) of 28 mm and a zone of inhibition at 80 µg/mL (Blastomyces dermatitidis [21]) of 18 mm. For the same compound, the zone of inhibition at 60 µg/mL (Blastomyces dermatitidis [22]) was 13 mm, the zone of inhibition at 10 µg/mL (Histoplasma capsulatum [23]) was 11 mm and the zone of inhibition at 40 µg/mL (Histoplasma capsulatum [24]) was 30 mm. It also gave a zone of inhibition at 100 µg/mL (Blastomyces dermatitidis [25]) of 13 mm, a zone of inhibition at 40 µg/mL (Blastomyces dermatitidis [26]) of 33 mm and a zone of inhibition at 10 µg/mL (Blastomyces dermatitidis [27]) of 33 mm. For the same compound, the zone of inhibition at 100 µg/mL (Histoplasma capsulatum [28]) was 30 mm, the zone of inhibition at 60 µg/mL (Blastomyces dermatitidis [29]) was 25 mm and the zone of inhibition at 80 µg/mL (Histoplasma capsulatum [30]) was 10 mm. It also gave a zone of inhibition at 80 µg/mL (Blastomyces dermatitidis [31]) of 33 mm, a zone of inhibition at 60 µg/mL (Histoplasma capsulatum [32]) of 9 mm and a zone of inhibition at 100 µg/mL (Blastomyces dermatitidis [33]) of 40 mm. It also gave a zone of inhibition at 40 µg/mL (Histoplasma capsulatum [34]) of 9 mm, a zone of inhibition at 100 µg/mL (Histoplasma capsulatum [35]) of 15 mm and a zone of inhibition at 40 µg/mL (Blastomyces dermatitidis [36]) of 26 mm. It also gave a zone of inhibition at 40 µg/mL (Histoplasma capsulatum [37]) of 21 mm, a zone of inhibition at 10 µg/mL (Blastomyces dermatitidis [38]) of 16 mm and a zone of inhibition at 40 µg/mL (Blastomyces dermatitidis [39]) of 34 mm.
